From ChEMBL document CHEMBL3621126, “Difluoromethyl ketones: Potent inhibitors of wild type and carbamate-insensitive G119S mutant Anopheles gambiae acetylcholinesterase” (Bioorg Med Chem Lett, 2015)
pIC50, pKi: −log10 of the molar value. Converted amounts (≈) assume the structure as drawn.

Legend:
Acetylcholinesterase [1] = target: T1, Acetylcholinesterase (Homo sapiens, UniProt P22303); assay: Inhibition of recombinant human AChE after 60 mins by Ellman assay
[2] = Inhibition of Anopheles gambiae AChE G119S mutant after 10 mins by Ellman assay
Acetylcholinesterase [3] = target: T1, Acetylcholinesterase; assay: Inhibition of recombinant human AChE after 10 mins by Ellman assay
[4] = Inhibition of recombinant Anopheles gambiae AChE G119S mutant after 60 mins by Ellman assay
Acetylcholinesterase [5] = target: T2, Acetylcholinesterase (Anopheles gambiae, UniProt Q869C3); assay: Inhibition of recombinant Anopheles gambiae wild type AChE after 60 mins by Ellman assay
T2 sequence (Q869C3 whole entry): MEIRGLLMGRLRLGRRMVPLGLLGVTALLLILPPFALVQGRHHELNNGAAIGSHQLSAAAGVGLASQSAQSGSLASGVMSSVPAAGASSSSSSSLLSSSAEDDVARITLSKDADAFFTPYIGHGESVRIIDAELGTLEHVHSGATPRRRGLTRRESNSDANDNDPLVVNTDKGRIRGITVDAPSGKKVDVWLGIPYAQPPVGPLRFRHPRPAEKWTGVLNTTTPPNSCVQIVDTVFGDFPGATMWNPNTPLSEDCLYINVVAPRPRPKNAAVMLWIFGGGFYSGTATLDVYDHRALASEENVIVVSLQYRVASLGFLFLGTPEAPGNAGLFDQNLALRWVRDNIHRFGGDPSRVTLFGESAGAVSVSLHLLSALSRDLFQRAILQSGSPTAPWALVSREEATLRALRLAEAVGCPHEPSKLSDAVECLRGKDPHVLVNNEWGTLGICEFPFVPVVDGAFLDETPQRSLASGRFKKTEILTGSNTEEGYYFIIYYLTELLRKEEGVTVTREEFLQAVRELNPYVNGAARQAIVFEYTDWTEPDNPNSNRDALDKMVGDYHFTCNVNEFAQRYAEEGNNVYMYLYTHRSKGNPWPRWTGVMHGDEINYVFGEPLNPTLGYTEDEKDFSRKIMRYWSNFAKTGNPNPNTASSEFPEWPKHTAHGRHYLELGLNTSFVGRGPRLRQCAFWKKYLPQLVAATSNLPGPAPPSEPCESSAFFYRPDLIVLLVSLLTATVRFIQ

Acetylcholinesterase [6] = target: T2, Acetylcholinesterase; assay: Inhibition of recombinant Anopheles gambiae wild type AChE after 10 mins by Ellman assay
Anopheles gambiae [7] = assay: Insecticidal activity against Anopheles gambiae G3 assessed as torsal contact toxicity by measuring mortality at 1000 ug/mL after 24 hrs by filter paper based method; format: functional; details: G3, 24 h
How it was run: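 Adult susceptible G3 An. gambiae were tested by the WHO treated-paper tarsal contact protocol. Papers were treated with ethanolic compound solutions at 1000 µg/mL and dried overnight. Mosquitoes were exposed 1 h and mortality recorded after 24 h.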

Anopheles gambiae [8] = assay: Insecticidal activity against Anopheles gambiae G3 assessed as torsal contact toxicity by measuring mortality after 24 hrs by filter paper based method; format: functional; details: G3, 24 h
How it was run: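 Adult susceptible G3 An. gambiae were tested by the WHO treated-paper tarsal contact protocol. Papers were treated with ethanolic compound solutions and dried overnight. Mosquitoes were exposed 1 h and mortality recorded 24 h later.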

Anopheles gambiae [9] = assay: Insecticidal activity against Anopheles gambiae G3 assessed as fumigation mortality at 1000 ng/mL after 24 hrs by mason jar assay; format: functional; details: G3, 24 h
How it was run: (§1)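 Fumigation of adult G3 An. gambiae in a sealed 1 L vessel, with % mortality read after 24 h. Nominal concentration was calculated from the inhibitor mass delivered and the vessel volume.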

Anopheles gambiae [10] = assay: Insecticidal activity against Anopheles gambiae G3 assessed as mortality after 24 hrs; format: functional
Acetylcholinesterase [11] = target: T1, Acetylcholinesterase; assay: Inhibition of recombinant human AChE by Ellman assay; details: TDE = time-dependent effect
How it was run: (§2)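 Modified Ellman assay in microtiter plates with recombinant enzymes (human AChE, wild-type or G119S Anopheles gambiae AChE). Inhibitor preincubated 10 or 60 min at 23 ± 1°C, pH 7.7, 0.1% (v/v) DMSO, before adding substrate. Ten inhibitor concentrations were run alongside inhibitor-free control wells. IC50 was taken from sigmoidal plots of residual activity (v/v0) vs [I].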

[12] = target: Acetylcholinesterase (Anopheles gambiae) (UniProt Q869C3); assay: Inhibition of recombinant Anopheles gambiae wild type AChE by Ellman assay; details: TDE = time-dependent effect; how it was run: as §2
Chain of Acetylcholinesterase (Anopheles gambiae) (Q869C3 39-737 limits assumed): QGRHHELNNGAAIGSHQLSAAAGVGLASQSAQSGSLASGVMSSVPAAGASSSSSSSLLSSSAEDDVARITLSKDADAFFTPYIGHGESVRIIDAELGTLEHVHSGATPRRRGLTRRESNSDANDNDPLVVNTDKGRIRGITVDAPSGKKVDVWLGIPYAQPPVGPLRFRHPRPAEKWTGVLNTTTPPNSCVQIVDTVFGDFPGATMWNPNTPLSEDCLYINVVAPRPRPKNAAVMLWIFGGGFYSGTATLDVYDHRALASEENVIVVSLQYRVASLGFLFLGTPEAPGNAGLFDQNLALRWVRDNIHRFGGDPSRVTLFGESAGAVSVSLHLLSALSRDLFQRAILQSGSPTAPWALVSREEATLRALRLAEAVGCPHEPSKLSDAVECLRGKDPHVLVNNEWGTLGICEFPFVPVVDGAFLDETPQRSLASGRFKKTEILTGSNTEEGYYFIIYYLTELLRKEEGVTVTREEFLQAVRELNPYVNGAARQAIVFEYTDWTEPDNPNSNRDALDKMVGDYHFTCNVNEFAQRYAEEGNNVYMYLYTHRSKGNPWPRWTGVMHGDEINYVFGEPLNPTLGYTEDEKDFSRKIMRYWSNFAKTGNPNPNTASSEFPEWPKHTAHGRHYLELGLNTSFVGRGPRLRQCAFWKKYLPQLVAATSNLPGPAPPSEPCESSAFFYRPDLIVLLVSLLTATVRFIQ

Acetylcholinesterase [13] = target: Acetylcholinesterase (Electrophorus electricus, UniProt O42275); assay: Inhibition of electric eel AChE
Chain of Acetylcholinesterase (Electrophorus electricus, UniProt O42275) (O42275 whole entry): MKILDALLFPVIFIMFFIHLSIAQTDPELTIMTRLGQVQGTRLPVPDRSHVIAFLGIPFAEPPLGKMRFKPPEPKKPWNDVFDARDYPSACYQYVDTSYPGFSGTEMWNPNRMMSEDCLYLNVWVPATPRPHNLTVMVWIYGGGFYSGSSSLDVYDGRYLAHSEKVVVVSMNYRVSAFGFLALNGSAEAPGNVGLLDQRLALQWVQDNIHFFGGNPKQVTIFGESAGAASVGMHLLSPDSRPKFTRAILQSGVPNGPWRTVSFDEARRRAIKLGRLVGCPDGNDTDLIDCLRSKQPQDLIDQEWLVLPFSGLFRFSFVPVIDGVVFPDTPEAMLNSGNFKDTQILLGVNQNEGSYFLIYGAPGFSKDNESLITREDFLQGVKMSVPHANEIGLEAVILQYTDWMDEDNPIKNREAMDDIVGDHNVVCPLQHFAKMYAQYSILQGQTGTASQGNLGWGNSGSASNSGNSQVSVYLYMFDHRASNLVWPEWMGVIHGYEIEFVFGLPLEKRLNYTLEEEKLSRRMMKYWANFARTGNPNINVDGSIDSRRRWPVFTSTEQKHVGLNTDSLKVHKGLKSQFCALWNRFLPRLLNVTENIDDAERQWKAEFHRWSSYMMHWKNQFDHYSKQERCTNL

Anopheles gambiae [14] = assay: Insecticidal activity against Anopheles gambiae G3 assessed as mortality at 50 ng/insect after 24 hrs (reference value: 11 +/- 4%); format: functional
Anopheles gambiae [15] = assay: Insecticidal activity against Anopheles gambiae G3 assessed as fumigation mortality at 10 ng/mL after 24 hrs by mason jar assay; format: functional; details: G3, 24 h; how it was run: as §1
[16] = Inhibition of recombinant Anopheles gambiae AChE G119S mutant after 330 mins by Ellman assay
How it was run: (§3)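 Recombinant G119S mutant An. gambiae AChE; modified Ellman assay in microtiter plates at 23 ± 1°C, pH 7.7, 0.1% (v/v) DMSO. Enzyme preincubated with inhibitor over a range of concentrations before substrate added; inhibitor-free controls flank 10 concentrations, right-hand control used for residual activity (v/v0). IC50 taken from sigmoidal plots of v/v0 versus [I].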

[17] = Inhibition of recombinant Anopheles gambiae AChE G119S mutant after 1380 mins by Ellman assay; how it was run: as §3
Anopheles gambiae [18] = assay: Ratio of IC50 for recombinant Anopheles gambiae AChE G119S mutant to IC50 for recombinant wild type Anopheles gambiae AChE after 60 mins

T1 sequence (P22303 whole entry): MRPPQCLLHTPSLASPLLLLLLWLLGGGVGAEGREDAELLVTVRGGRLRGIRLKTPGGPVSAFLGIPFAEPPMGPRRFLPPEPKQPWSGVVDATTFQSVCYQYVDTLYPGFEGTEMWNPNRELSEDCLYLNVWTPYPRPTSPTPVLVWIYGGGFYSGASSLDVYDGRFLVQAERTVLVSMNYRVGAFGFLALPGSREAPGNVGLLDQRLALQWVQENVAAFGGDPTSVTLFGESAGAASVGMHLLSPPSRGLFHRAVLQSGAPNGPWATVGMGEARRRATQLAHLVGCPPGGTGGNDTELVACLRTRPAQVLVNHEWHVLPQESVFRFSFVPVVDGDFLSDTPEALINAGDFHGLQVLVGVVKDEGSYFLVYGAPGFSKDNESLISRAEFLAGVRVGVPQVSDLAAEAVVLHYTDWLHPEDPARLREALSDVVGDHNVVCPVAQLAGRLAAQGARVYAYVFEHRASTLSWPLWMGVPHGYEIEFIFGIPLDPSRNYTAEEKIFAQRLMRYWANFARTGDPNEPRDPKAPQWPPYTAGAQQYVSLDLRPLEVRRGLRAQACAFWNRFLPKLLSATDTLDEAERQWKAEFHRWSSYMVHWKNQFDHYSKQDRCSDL

Compound	pIC50 (Acetylcholinesterase [1])	pIC50 [2]	pIC50 (Acetylcholinesterase [3])	pIC50 [4]	pIC50 (Acetylcholinesterase [5])	pIC50 (Acetylcholinesterase [6])	mortality at 1000 µg/mL (Anopheles gambiae [7])	LC50 (Anopheles gambiae [8])	mortality at 1 µg/mL (Anopheles gambiae [9])	LD50 (Anopheles gambiae [10])	inhibition (Acetylcholinesterase [11])	inhibition [12]	pKi (Acetylcholinesterase [13])	mortality (Anopheles gambiae [14])	mortality at 0.01 µg/mL (Anopheles gambiae [15])	pIC50 [16]	pIC50 [17]	Ratio IC50 (Anopheles gambiae [18])
CC(C)n1cc(C(=O)CF)cn1	< 5.00	< 5.00	< 5.00	< 5.00	< 5.00	< 5.00	85%	–	–	–	–	–	–	–	–	–	–	–
CNC(=O)Oc1ccccc1OC(C)C [PROPOXUR]	6.23	< 5.00	5.64	< 5.00	7.36	6.74	39%	32 µg/mL (≈ 153 µM)	0%	0.2 ng	–	–	–	–	–	–	–	–
CCCC(C)n1cc(C(=O)C(F)(F)F)cn1 (stereo not drawn)	8.08	4.70	8.15	5.70	8.69	8.43	0%	–	–	–	tde	tde	–	–	–	–	–	–
CC(C)Cn1cc(C(=O)CF)cn1	< 5.00	< 5.00	< 5.00	< 5.00	< 5.00	< 5.00	20%	–	–	–	–	–	–	–	–	–	–	–
CC(C)Cn1cc(C(=O)C(F)(F)F)cn1	6.17	< 5.00	6.23	< 5.00	5.98	6.02	–	–	–	–	tde	tde	–	–	–	–	–	–
CC(=O)C(F)(F)CCC(C)(C)C	–	–	–	–	–	–	–	–	–	–	–	–	8.80	–	–	–	–	–
CCCC(C)n1cc(C(=O)C(F)F)cn1 (stereo not drawn)	6.80	6.10	6.83	6.53	7.54	7.63	0%	–	–	–	–	–	–	–	–	–	–	–
CCC(CC)n1cc(C(=O)CF)cn1	5.28	5.52	5.28	5.52	6.47	6.45	85%	–	8%	–	–	–	–	–	–	–	–	–
CCCC(C)n1cc(C(=O)CF)cn1 (stereo not drawn)	4.75	< 5.00	4.62	< 5.00	5.48	5.45	20%	–	–	–	–	–	–	–	–	–	–	–
CC(C)Cn1cc(C(=O)C(F)F)cn1	4.96	< 5.00	5.01	< 5.00	5.40	5.52	–	–	–	–	–	–	–	–	–	–	–	–
COP(=O)(OC)OC=C(Cl)Cl [DICHLORVOS]	–	5.78	–	6.52	7.22	6.49	–	–	–	–	–	–	–	83%	100%	–	–	–
CC(C)n1cc(C(=O)C(F)(F)F)cn1	6.92	< 5.00	7.11	< 5.00	6.55	6.85	20%	–	–	–	tde	tde	–	–	–	–	–	–
CC(C)(C)c1cccc(C(=O)CF)c1	–	< 5.00	–	–	–	–	50%	–	–	–	–	–	–	–	–	–	–	–
CCC(C)n1cc(C(=O)C(F)F)cn1 (stereo not drawn)	7.07	6.34	6.96	6.73	7.60	7.58	50%	–	–	–	–	–	–	–	–	–	–	–
CCC(C)n1cc(C(=O)CF)cn1 (stereo not drawn)	4.74	< 5.00	4.77	< 5.00	5.54	5.56	65%	–	–	–	–	–	–	–	–	–	–	–
C[Si](C)(C)c1cccc(C(=O)C(F)(F)F)c1	7.03	< 5.00	6.55	5.00	6.59	6.07	10%	–	–	–	tde	tde	–	–	–	–	–	–
O=C(c1cnn(C2CCCC2)c1)C(F)(F)F	8.21	< 5.00	8.28	5.45	8.81	8.54	40%	–	–	–	tde	tde	–	–	–	–	–	–
CCC(CC)n1cc(C(=O)C(F)F)cn1	7.45	6.17	7.54	6.90	8.91	9.00	0%	–	57%	–	–	–	–	21%	–	7.44	7.60	–
O=C(c1cnn(C2CCCC2)c1)C(F)F	6.61	5.49	6.68	5.47	6.87	6.97	0%	–	–	–	–	–	–	–	–	–	–	–
O=C(CF)c1cnn(C2CCCC2)c1	5.88	< 5.00	5.60	< 5.00	5.81	5.23	0%	–	–	–	–	–	–	–	–	–	–	–
CC(C)n1cc(C(=O)C(F)F)cn1	6.06	5.08	6.10	5.08	6.37	6.45	50%	–	–	–	–	–	–	–	–	–	–	–
CCC(CC)n1cc(C(=O)C(F)(F)F)cn1	8.64	< 5.00	8.42	5.76	9.17	8.56	40%	–	86%	–	tde	tde	–	65%	–	–	–	2500
CC(C)(C)c1cccc(C(=O)C(F)(F)F)c1	8.30	< 5.00	7.84	4.68	7.74	7.27	8%	–	–	–	tde	tde	–	–	–	–	–	–
CCC(C)n1cc(C(=O)C(F)(F)F)cn1 (stereo not drawn)	8.05	5.09	8.19	5.63	8.64	8.61	30%	–	–	–	tde	tde	–	–	–	–	–	–
CC(C)(C)c1cccc(C(=O)C(F)F)c1	–	–	8.22	–	–	–	20%	–	–	–	–	–	–	–	–	–	–	–
